# Tb MetRS inh = Trypanosoma brucei MetRS inhibition. purified T. brucei MetRS, ATP depletion, Kinase-Glo luminescence. inhibition, % at 11.9 µM. 0.4% of 360,000 active. AID 624268;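 active = inhibition above a per-plate cutoff of the control wells' mean inhibition plus 3 SD, cut at about 5.5% in these data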
#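 assay system = parasite MetRS enzyme | timing = 15 min preincubation, 2 h reaction, all 25 °C | evaluation = percent inhibition relative to median high and low control wells | medium = HEPES buffer containing pyrophosphatase, BSA, spermine, DTT | compound = single dose, 11.9 µM final nominal, 0.9% final DMSO | detection = Kinase-Glo luminescence, ATP depletion format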
# UPR CHOP act = activators of apoptotic arm of unfolded protein response (CHOP); CHO-CHOP luciferase reporter, UPR activation, luminescence; percent of tunicamycin response over DMSO baseline; activation, % at 10 µM; 0.34% of 330,000 active; AID 449763;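 active = at 10 µM dose, activation of 40% or more, normalized to positive control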
#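 System: CHO-CHOP luciferase reporter cell line; amount: 500 cells/well; buffer or medium: F12 medium containing 10% fetal bovine serum; incubation: 6 h compound exposure at 37 °C after overnight seeding; measured by: luciferase luminescence after 10 min with Steady-Glo reagent; evaluation: % reporter activation, DMSO baseline versus tunicamycin full activation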
# V-ATPase pH = regulators of yeast V-ATPase proton transport. S. cerevisiae, pHLuorin cytosolic pH fluorescence. response, % at 10 µM. 0.37% of 350,000 active. AID 504577; in the data active = response mostly above about 7.3%, no sharp cut-off; inactive = mostly below about 5.4%; note: actives read high
# CHOP inhibitor = inhibitors of CHOP induction in ER stress response; CHO-K1 CHOP-promoter luciferase, tunicamycin-induced, 15-18 h; inhibition, % at 10 µM; 3.8% of 220,000 active;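 active = compounds that reduced the stress-induced luciferase reporter signal by more than about 70% of percent inhibition, limit read from the data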
# XBP1 UPR activ = adaptive UPR (XBP1) activation; CHO-XBP1 luciferase reporter, IRE1-XBP1 UPR activation, luminescence; percent of tunicamycin response, DMSO as zero; activation, % at 20 µM; 0.33% of 330,000 active; AID 463104;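 active = versus positive control, 20 µM dose yields 30% or more activation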
#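 incubation = overnight seeding at 37 °C, 6 h compound treatment at 37 °C | assay system = CHO-XBP1 cells stably carrying IRE1-XBP1-driven luciferase reporter | input = 1000 cells per well | detection = luciferase luminescence | dosing = single point, 20 µM final compound, 1% DMSO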
# XBP1 UPR conf = adaptive UPR (XBP1) activation, confirmed; 63% of 1,000 active; shares compounds with XBP1 UPR activ; activation, % at 20 µM; CHO-XBP1 IRE1-XBP1 luciferase reporter, luminescence;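 active = reporter signal at least 30% of the positive control's activation in two or more of four replicate wells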
# Numbers stand for hits; 0 = inactive; - = not tested or not shown. The entries come from a sample that favours hits as a whole.
SMILES,Tb MetRS inh,UPR CHOP act,V-ATPase pH,CHOP inhibitor,XBP1 UPR activ,XBP1 UPR conf
COc1ccc(OC)c(Nc2nc(NCc3ccco3)nc(N)c2[N+](=O)[O-])c1,0,0,0,0,55,62
CCCCn1nnnc1C(c1cc2ccccc2o1)N1CCN(C(=O)OCC)CC1 (stereo not drawn),0,-,-,-,-,-
CC1(C)CC(NC(=O)C(Cl)(Cl)Cl)CC(C)(C)N1,0,0,0,0,0,-
O=C(Nc1ccc2c(c1)C(=O)c1ccccc1-2)c1ccccc1,0,-,0,-,-,-
COc1cc(/C=C2/C(=N)N3C=CSC3=NC2=O)ccc1OCCCOc1cc(C)ccc1C,0,0,0,0,85,129
CC1CCN(Cc2c(C(=O)N/N=C/c3cccc(C(F)(F)F)c3)nnn2-c2nonc2N)CC1,0,0,0,-,0,-
O=C(Nc1cccc(Cl)c1)c1ccccc1NC(=O)C1CCCCC1C(=O)O (stereo not drawn),0,0,0,-,0,-
CC1(C(=O)NS(=O)(=O)Cc2ccccc2C(F)(F)F)CCN1C(=O)Cc1ccccc1 (stereo not drawn),0,-,-,-,-,-
CC(C)(C)c1ccc(C(=O)Nc2ccc(O)c3c(=O)cc(-c4cccc(Cl)c4)oc23)cc1,0,0,0,0,55,52
O=[N+]([O-])c1ccc(-c2nc(Nc3cccc(O)c3)c3ccccc3n2)cc1,0,0,0,-,34,0
CC(=O)NC(c1cccc(F)c1)c1nc(-c2cc(F)cc(Cl)c2)cs1 (stereo not drawn),0,-,-,-,-,-
CCC(Sc1nc(N)c(NC(=O)c2ccc(Br)o2)c(=O)[nH]1)C(=O)O (stereo not drawn),0,0,0,-,0,-
c1ccc(-c2cc(-c3nnc4n3N=C(c3ccc5ccccc5c3)CS4)[nH]n2)cc1,0,0,0,0,32,0
COCCNC(=O)/C=C/c1c(Cl)cccc1Cl,0,0,0,0,0,-
Cc1ccc(-n2nc3c(N4CCC(C(=O)NCCc5ccccc5C)CC4)nnc(C)c3c2C)cc1,0,0,0,-,39,30
Cc1nn(Cc2ccccc2)c(C)c1NC(=O)CSc1nc(C2CC2)nc2c1cnn2-c1ccccc1,0,0,0,0,202,333
COC(=O)c1ccc(C2/C(=C(\O)c3ccc(OC)c(C)c3)C(=O)C(=O)N2c2cc(C)on2)cc1 (stereo not drawn),0,0,0,0,0,-
Clc1ccc(N2CCN(c3ccnc(Cl)n3)CC2)cc1,0,0,0,-,0,-
O=C(Nc1ccc(-n2nncc2-c2ccco2)cc1)c1cc2ccccc2oc1=O,0,0,0,0,67,0
CCOC(=O)c1c(-c2ccc(C)o2)csc1NC(=O)COC(=O)c1ccc(NC(N)=O)cc1,0,0,0,0,33.3,54.9
CCCCCCCCCCn1ccc(=N)cc1,0,0,0,80.1,34.7,0
NS(=O)(=O)c1ccc(NC(=S)NC(=O)c2ccc(-c3ccccc3)cc2)cc1,0,0,0,0,50.4,0
O=C(/C=C/c1cc([N+](=O)[O-])ccc1OC(F)F)Nc1cccc([N+](=O)[O-])c1,0,0,0,0,102,28
Nc1ccc(NC(=O)c2ccccc2)c2c1C(=O)c1ccccc1C2=O,0,0,0,0,32,0
Cc1cccc(C)c1NC(=O)C(c1ccc([N+](=O)[O-])cc1)N(C)C(=O)c1ccccn1 (stereo not drawn),0,0,0,0,0,-
SMILES,Tb MetRS inh,UPR CHOP act,V-ATPase pH,CHOP inhibitor,XBP1 UPR activ,XBP1 UPR conf
C=C1N(c2ccccc2)C(=O)OC1(C)C,0,0,0,0,0,-
CCCCCCN1C[C@H](O)[C@@H](n2cc(C3CC3)nn2)C[C@@H]1c1ccccc1,0,-,0,-,-,-
CCNc1nc(NCC)n2c(SC(C(=O)Nc3cc(Cl)cc(Cl)c3)c3ccccc3)nnc2n1 (stereo not drawn),0,0,0,90,90,0
C=CCOc1ccc(-c2nc3c(c(=O)[nH]c(=O)n3CCCC)n2C)cc1Br,0,0,0,-,39,0
CC(=O)c1cccc(OCC(=O)Nc2cccc(C(=O)Nc3c(C)n(C)n(-c4ccccc4)c3=O)c2)c1,0,0,0,-,0,-
CCCCCCCCN1C(=O)[C@H](CC(=O)NCCCOCCCC)C[C@@]2(C(=O)OCC)CCCC=C12,0,-,-,-,-,-
CCOC(=O)C1=C(C)n2c(s/c(=C/c3cccc([N+](=O)[O-])c3)c2=O)=NC1c1ccc(O)c(OC)c1 (stereo not drawn),0,0,0,0,45,86
CCOC(=O)/C=c1\s/c(=C\c2ccc(C)cc2)c(=O)n1CC(=O)NCc1ccco1,0,0,0,0,55,0
COc1cc(-c2noc(C)c2C#Cc2ccc(N)cc2)cc(OC)c1OC,0,0,0,-,59.4,0
O=C(O)CCC1C(=O)NC(=O)CC1c1ccccc1 (stereo not drawn),0,-,-,-,-,-
O=C(Cn1nc(C(=O)O)c2ccccc2c1=O)Nc1cccc(S(=O)(=O)N2CCCC2)c1,0,0,0,-,0,-
Cc1ccc(Cn2c(=O)n(-c3ccccc3)c(=O)c3ccc(C(=O)NCc4ccco4)cc32)cc1,0,0,0,84,35,31
COc1ccc(CN2CCC2(C)C(=O)Nc2ccc(OC)c(OC)c2)cc1 (stereo not drawn),0,-,-,-,-,-
COC(=O)c1c(NC(=O)c2c(C)noc2C)sc2c1CCCCCC2,-,-,-,0,-,-
Cc1ccc(/C=C/C(=O)c2cc(Br)ccc2OC(=O)c2ccco2)cc1,0,0,0,0,54.1,107.8
CCCc1cc(=O)[nH]c(SCC(=O)N2CCOCC2)n1,0,0,0,-,0,-
COc1cccc(C(=O)Nc2ccc3c(c2)C(=O)c2ccccc2C3=O)c1,0,0,0,0,91.1,0
CCc1ccc(NC(=O)NCC2CCN(c3ccc(OC)cc3)C2)cc1 (stereo not drawn),0,0,0,0,0,-
Cc1ccc(N=CC2=C(O)CC(c3ccccc3Cl)CC2=O)cc1 (stereo not drawn),0,0,0,0,0,-
COC1OCC(O)C(NC(=O)N(C)N=O)C1O (stereo not drawn),0,-,0,-,-,-
COc1ccc(/C=C(\C#N)C(=O)OCC(=O)Nc2ccc(C(C)(C)C)cc2)cc1,0,0,0,0,0,-
COc1ccc(C(=O)Nc2cccc(/C=C/c3nc4ccccc4c(=O)[nH]3)c2)cc1,0,0,0,91,52,69
Nc1ncnc2c1ncn2[C@@H]1O[C@H](CCC(=O)NCc2ccccc2)[C@@H](O)[C@H]1O,0,-,-,-,-,-
C/C(Cl)=C\Cn1c(O)c(N=NC(N)=S)c2cc(Br)ccc21,0,0,0,0,84,120
COc1cc(/C=C/c2ccc3cccc(O)c3n2)ccc1O,0,0,0,-,60.3,36.5
CCCN(C(=O)c1cn(-c2ccccc2)nc1-c1ccc(OC)cc1)C1CCS(=O)(=O)C1 (stereo not drawn),0,0,0,-,0,-
Cc1nc(-c2ccccn2)nc(N(C)c2ccccc2)c1Cl,0,0,0,-,0,-

# Source: PubChem
